We go through 24 molecules from ChEMBL document CHEMBL1132421, “N-[2,2-dimethyl-3-(N-(4-cyanobenzoyl)amino)nonanoyl]-L-phenylalanine ethyl ester as a stable ester-type inhibitor of chymotrypsin-like serine proteases: structural requirements for potent inhibition of alpha-chymotrypsin” (J Med Chem, 1999).

Series [1] has as its system chymotrypsin. In words: Percentage of intact compound after chymotrypsin cleavage at 37 degree C for 120 min. In kind it is ADME. The following applies: read-out: Stability. An outline of the steps:
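Inhibitor (5 mM stock, diluted 1:100 by volume) incubated with bovine α-chymotrypsin (625 ng/mL solution) for 120 min at 37 °C. Intact compound and cleaved free acid quantified by reverse-phase HPLC (50–75% acetonitrile in 0.1% TFA over 25 min). Result given as percent intact compound relative to the initial amount.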

For series [2], the target named is T1, Serine protease 1 (Bos taurus, UniProt P00760).
T1 sequence (P00760 whole entry): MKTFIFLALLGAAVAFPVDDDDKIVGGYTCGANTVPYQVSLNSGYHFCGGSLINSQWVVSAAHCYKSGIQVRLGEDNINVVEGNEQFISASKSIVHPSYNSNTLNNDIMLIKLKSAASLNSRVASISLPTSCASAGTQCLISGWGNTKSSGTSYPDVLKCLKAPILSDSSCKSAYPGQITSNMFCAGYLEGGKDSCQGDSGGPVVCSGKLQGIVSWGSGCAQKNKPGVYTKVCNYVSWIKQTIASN
Description: Compound was tested by chromogenic assay for the inhibition of serine proteases like Bovine trypsin. An outline of the steps: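 Trypsin (1 U/mL; named porcine pancreatic in the methods, bovine in the table footnote) with Bz-L-Arg-pNA (1 mM) in 50 mM HEPES pH 7.4 containing 0.1 mM NaCl, with varied inhibitor concentrations. Incubated 120 min at 37 °C, then A405 read. IC50 from dose-inhibition curves, with leupeptin as control.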

In series [3] the target is T2, Chymotrypsinogen A (Bos taurus, UniProt P00766). In words: In vitro inhibition of bovine alpha chymotrypsin. A digest of the protocol:
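Bovine pancreatic α-chymotrypsin (type I-S, 47 ng/mL) with N-succinyl-Ala-Ala-Pro-Phe-pNA (1.5 mM) in 50 mM HEPES pH 7.4 containing 0.1 mM NaCl, across a range of inhibitor concentrations. Incubated 120 min at 37 °C, then A405 read. IC50 taken from dose-inhibition curves, in triplicate. Chymostatin served as control.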

Series [4] deals with T3, Chymase (Homo sapiens, UniProt P23946).
T3 sequence (P23946 whole entry): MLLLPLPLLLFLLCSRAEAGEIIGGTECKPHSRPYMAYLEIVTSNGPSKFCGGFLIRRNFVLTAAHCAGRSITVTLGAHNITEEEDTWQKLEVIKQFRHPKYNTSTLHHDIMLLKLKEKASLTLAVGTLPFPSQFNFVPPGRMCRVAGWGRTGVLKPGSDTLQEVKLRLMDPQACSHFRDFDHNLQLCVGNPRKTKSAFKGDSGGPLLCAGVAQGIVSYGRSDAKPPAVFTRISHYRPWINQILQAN
Description: Compound was tested by chromogenic assay for the inhibition of human Serine protease chymase.

In series [5] the target is Chymotrypsin-like elastase family member 1 (Sus scrofa, UniProt P00772). In words: Compound was tested by chromogenic assay for the inhibition of serine proteases like Porcine Elastase. A digest of the protocol:
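Purified porcine pancreatic elastase (type III) with chromogenic substrate N-succinyl-Ala-Ala-Ala-pNA in 50 mM HEPES, pH 7.4, with NaCl. Enzyme and substrate were mixed with a range of inhibitor concentrations and held at 37 °C for 120 min. Activity was read as absorbance at 405 nm. IC50 was taken from dose-inhibition curves, with elastatinal as the reference inhibitor.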

The target in series [6] is T4, Cathepsin G (Homo sapiens, UniProt P08311).
T4 sequence (P08311 whole entry): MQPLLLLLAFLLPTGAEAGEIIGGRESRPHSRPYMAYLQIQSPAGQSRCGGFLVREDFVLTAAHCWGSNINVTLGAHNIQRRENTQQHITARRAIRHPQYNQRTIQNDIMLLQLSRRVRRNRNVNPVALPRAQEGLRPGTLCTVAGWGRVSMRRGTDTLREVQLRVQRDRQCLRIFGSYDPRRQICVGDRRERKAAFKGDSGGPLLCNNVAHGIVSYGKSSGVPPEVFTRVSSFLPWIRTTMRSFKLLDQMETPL
Description: Compound was tested by chromogenic assay for the inhibition of serine proteases like Human cathepsin G.

For series [7], the target named is T2, Chymotrypsinogen A. In words: Compound was evaluated for inactivation of bovine alpha-Chymotrypsin Kinetic constant(Ki).

Chymotrypsin-like elastase family member 1, sequence (P00772 whole entry): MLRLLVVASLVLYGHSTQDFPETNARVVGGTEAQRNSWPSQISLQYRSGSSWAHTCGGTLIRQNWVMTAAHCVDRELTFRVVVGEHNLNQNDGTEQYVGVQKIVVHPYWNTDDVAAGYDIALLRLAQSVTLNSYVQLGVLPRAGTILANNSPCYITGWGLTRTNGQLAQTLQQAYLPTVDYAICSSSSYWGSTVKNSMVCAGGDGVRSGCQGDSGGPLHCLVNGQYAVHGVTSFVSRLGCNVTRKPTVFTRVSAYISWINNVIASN

Consider `CCCCCC(NC(=O)c1ccc(C#N)cc1)C(C)(C)C(=O)N[C@@H](Cc1ccccc1)C(=O)OCC` (stereo not given in full), for which, in series [1], the remaining at 2 h is 3%.
Same read-out and setting: in the case of `CCCCCCC(NC(=O)c1ccc(C#N)cc1F)C(C)(C)C(=O)N[C@@H](Cc1ccccc1)C(=O)OCC` (stereo not given in full) it was 6%.
With `CC(C)(C(=O)OC(=O)C(C)(C)C(CCc1ccccc1)NC(=O)c1ccc(C#N)cc1)C(CCc1ccccc1)NC(=O)c1ccc(C#N)cc1` (stereo not given), the half-inhibitory concentration (IC50) in series [2] is 300 nM; in series [3] it was 2.1 nM.
In the same order, the values of `CCCCCCC(NC(=O)OC(C)(C)C)C(C)(C)C(=O)N[C@@H](Cc1ccccc1)C(=O)OCC` (stereo not given in full) are 6300 nM and 1000 nM.
Take `CCOC(=O)[C@H](Cc1ccccc1)NC(=O)C(C)(C)C(CC)NC(=O)c1ccc(C#N)cc1` (stereo not given in full): in series [1], the remaining at 2 h amounted to 91%. Moreover, the IC50 in series [3] was determined as 3400 nM.
Regarding `CCCCC(NC(=O)c1ccc(C#N)cc1)C(C)(C)C(=O)N[C@@H](Cc1ccccc1)C(=O)OCC` (stereo not given in full), the figures for the IC50 in series [4], in series [5] and in series [3] were 510000 nM, 710000 nM and 27000 nM, respectively.
Consider `CCCC(NC(=O)c1ccc(C#N)cc1)C(C)(C)C(=O)N[C@@H](Cc1ccccc1)C(=O)OCC` (stereo not given in full), for which the remaining at 2 h in series [1] was 11%.
Same read-out and setting: in the case of `CCOC(=O)[C@H](Cc1ccccc1)NC(=O)C(C)(C)C(CC(C)C)NC(=O)c1ccc(C#N)cc1` (stereo not given in full) it was 41%.
With `CCCCCCC(NC(=O)c1ccc(C#N)cc1)C(C)(C)C(=O)N[C@@H](Cc1ccccc1)C(=O)OC` (stereo not given in full), the IC50 in series [6] was 1500 nM; in series [5], 4200 nM; in series [3] it was 1100 nM. The same molecule gave a Ki in series [7] of 12000 nM. Moreover, in series [1], the remaining at 2 h turned out to be 98%.
Consider `CCCCCCCC(NC(=O)c1ccc(C#N)cc1)C(C)(C)C(=O)N[C@@H](Cc1ccccc1)C(=O)OCC` (stereo not given in full), for which the remaining at 2 h in series [1] was less than 1%.
The molecule `CCCCCCC(NC(=O)c1ccc(C#N)cc1)C(C)(C)C(=O)N[C@@H](Cc1ccccc1)C(=O)OC(C)C` (stereo not given in full) returned a Ki in series [7] of 70 nM. Besides, the IC50 in series [4] stood at 150 nM; in series [2], 6700 nM; in series [5], 200 nM; in series [3] it was 86 nM. In addition, the remaining at 2 h in series [1] came to 98%.
For the molecule `CCCCCCCCC(NC(=O)c1ccc(C#N)cc1)C(C)(C)C(=O)N[C@@H](Cc1ccccc1)C(=O)OCC` (stereo not given in full), the results for the IC50 in series [6], in series [5] and in series [3] were 6600 nM, 2700 nM and 8600 nM, respectively. The remaining at 2 h in series [1] was 61%.
Consider `CCCCCCCCCCC(NC(=O)c1ccc(C#N)cc1)C(C)(C)C(=O)N[C@@H](Cc1ccccc1)C(=O)OCC` (stereo not given in full), for which the remaining at 2 h in series [1] came to 16%.
The molecule `CCCCCCC(NC(=O)c1ccc(C#N)cc1)C(C)(C)C(=O)N[C@@H](Cc1ccccc1)C(=O)OCCC` (stereo not given in full) yielded a Ki in series [7] of 340 nM. Further, the IC50 is 17000 nM in series [2], 270 nM in series [5] and 230 nM in series [3]. The remaining at 2 h in series [1] was determined as 97%.
With `CCCCCCCCCCCCC(NC(=O)c1ccc(C#N)cc1)C(C)(C)C(=O)N[C@@H](Cc1ccccc1)C(=O)OCC` (stereo not given in full), the IC50 in series [2] was 220000 nM; in series [3] it was 4200 nM.
Take `CCCCCCC(NC(=O)c1ccc(C#N)cc1)C(C)(C)C(=O)N[C@@H](Cc1ccccc1)C(=O)OC(C)(C)C` (stereo not given in full): the IC50 in series [3] was 73000 nM.
In the case of `CCOC(=O)[C@H](Cc1ccccc1)NC(=O)C(C)(C)C(NC(=O)c1ccc(C#N)cc1)C(C)C` (stereo not given in full), the values for the IC50 in series [2] and in series [3] were 60000 nM and 2200 nM, respectively. Besides, the remaining at 2 h in series [1] is 90%.
In series [3], `CCCCCCC(NC(=O)c1ccc(C#N)cc1)C(C)(C)C(=O)N[C@@H](Cc1ccccc1)C(=O)OCc1ccccc1` (stereo not given in full) yielded an IC50 of 230000 nM.
On the same count and under the same terms, the value for `CCCCCCC(NC(=O)c1ccco1)C(C)(C)C(=O)N[C@@H](Cc1ccccc1)C(=O)OCC` (stereo not given in full) was 12000 nM.
With `CCCCCCC(NC(=O)c1ccccc1)C(C)(C)C(=O)N[C@@H](Cc1ccccc1)C(=O)OCC` (stereo not given in full), the figures for the IC50 in series [2] and in series [3] were 560000 nM and 17000 nM, respectively. In addition, in series [1], the remaining at 2 h is less than 1%.
In turn, `CCOC(=O)[C@H](Cc1ccccc1)NC(=O)C(C)(C)C(CCc1ccccc1)NC(=O)c1ccc(C#N)cc1` (stereo not given in full) yielded an IC50 in series [3] of 250 nM.
Regarding `CCCCCCC(NC(=O)c1ccc(C#N)cc1)C(C)(C)C(=O)N[C@@H](Cc1ccccc1)C(=O)OCC` (stereo in doubt; 3), the Ki in series [7] worked out at 4.5 nM. Also, the results for the IC50 in series [2], in series [5] and in series [3] were 540 nM, 7 nM and 2.6 nM, respectively.
`CCCCCCC(NC(=O)c1ccc(C#N)cc1)C(C)(C)C(=O)N[C@@H](Cc1ccccc1)C(=O)OCC` (stereo in doubt; 3-F): the IC50 in series [5] amounted to 8.6 nM; in series [3] it was 1.6 nM.
In the same order, the values of `CCCCCCC(NC(=O)c1ccc(C#N)cc1)C(C)(C)C(=O)N[C@@H](Cc1ccccc1)C(=O)OCC` (stereo in doubt; 3-R) are 14 nM and 5.1 nM.

By IC50 is commonly meant the concentration needed to halve the response being measured. Lower therefore signals greater potency.
